Reference: ChEMBL document CHEMBL2331121, “Design, synthesis, and pharmacological characterization of N- and O-substituted 5,6,7,8-tetrahydro-4H-isoxazolo[4,5-d]azepin-3-ol analogues: novel 5-HT(2A)/5-HT(2C) receptor agonists with pro-cognitive properties” (J Med Chem, 2013)
The source made the active and inactive calls. The rule behind the calls is not given here.

Columns and labels:
[1] = biological target: T1, 5-hydroxytryptamine receptor 2C (Homo sapiens, UniProt P28335); experiment: Displacement of [3H]mesulergine from human 5HT2C receptor expressed in tsA201 cell membranes after 1 hr by scintillation counting analysis
T1 sequence (P28335 whole entry): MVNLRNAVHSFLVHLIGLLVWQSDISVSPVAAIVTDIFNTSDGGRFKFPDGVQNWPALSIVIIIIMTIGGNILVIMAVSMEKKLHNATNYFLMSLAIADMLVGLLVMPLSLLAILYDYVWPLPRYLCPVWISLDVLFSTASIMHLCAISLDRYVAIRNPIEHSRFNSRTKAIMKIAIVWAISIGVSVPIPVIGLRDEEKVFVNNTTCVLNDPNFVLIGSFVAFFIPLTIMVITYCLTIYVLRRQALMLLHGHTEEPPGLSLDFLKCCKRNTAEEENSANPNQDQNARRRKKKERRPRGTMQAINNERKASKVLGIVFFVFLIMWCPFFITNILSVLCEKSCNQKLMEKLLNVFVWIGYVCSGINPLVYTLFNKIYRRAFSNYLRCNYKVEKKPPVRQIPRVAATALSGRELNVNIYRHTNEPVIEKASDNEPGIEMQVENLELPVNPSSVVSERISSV

[2] = biological target: T2, 5-hydroxytryptamine receptor 2C (Homo sapiens) (UniProt P28335); experiment: Agonist activity at human 5HT2C receptor expressed in HEK293 cells assessed as induction of intracellular calcium release up to 1000 uM measured up to 90 secs by fluorescence assay; format: functional, cell-based
T2 sequence (whole entry): T1 sequence (P28335 whole entry)
Outline: (§1)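 Stable polyclonal 5-HT2A or 5-HT2C HEK293 cells seeded on poly-D-lysine plates (6 × 10⁴ cells/well). Next day loaded with Fluo-4/AM for 1 h at 37 °C in HBSS/20 mM HEPES/1 mM CaCl₂/1 mM MgCl₂/2.5 mM probenecid, pH 7.4. Fluorescence (485 ex/525 em) recorded before and up to 90 s after agonist. Response relative to 5-HT on the same plate. Duplicate, at least three times.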

[3] = biological target: T3, 5-hydroxytryptamine receptor 2A (Homo sapiens, UniProt P28223); experiment: biochemical; format: cell-based, tsA201
[4] = biological target: T3, 5-hydroxytryptamine receptor 2A; experiment: Agonist activity at human 5HT2A receptor expressed in HEK293 cells assessed as induction of intracellular calcium release up to 1000 uM measured up to 90 secs by fluorescence assay; format: functional, cell-based; outline: as §1
[5] = biological target: T3, 5-hydroxytryptamine receptor 2A; experiment: Agonist activity at human 5HT2A receptor expressed in HEK293 cells assessed as induction of intracellular calcium release at 100 to 1000 uM by fluorescence assay; format: functional, cell-based
Outline: (§2)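 Stable polyclonal h5-HT2A or h5-HT2C HEK293 cells plated on poly-D-lysine wells, loaded next day with Fluo-4/AM for 1 h at 37 °C. Buffer was HBSS with 20 mM HEPES, 1 mM CaCl₂, 1 mM MgCl₂, 2.5 mM probenecid, pH 7.4. Fluorescence read at 485/525 nm before and up to 90 s after agonist addition. Responses normalised to 5-HT on the same plate. Duplicate, 4−10 experiments.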

[6] = biological target: T2, 5-hydroxytryptamine receptor 2C (Homo sapiens); experiment: Agonist activity at human 5HT2C receptor expressed in HEK293 cells assessed as induction of intracellular calcium release at 100 to 1000 uM by fluorescence assay; format: functional, cell-based; outline: as §2
[7] = biological target: T4, 5-hydroxytryptamine receptor 2C (Rattus norvegicus) (UniProt P08909); experiment: Displacement of [125I]-N-(p-I-Bn)-THAZ from 5HT2C receptor in rat midbrain membrane after 1 hr by scintillation counting analysis; format: cell membranes
T4 sequence (whole entry): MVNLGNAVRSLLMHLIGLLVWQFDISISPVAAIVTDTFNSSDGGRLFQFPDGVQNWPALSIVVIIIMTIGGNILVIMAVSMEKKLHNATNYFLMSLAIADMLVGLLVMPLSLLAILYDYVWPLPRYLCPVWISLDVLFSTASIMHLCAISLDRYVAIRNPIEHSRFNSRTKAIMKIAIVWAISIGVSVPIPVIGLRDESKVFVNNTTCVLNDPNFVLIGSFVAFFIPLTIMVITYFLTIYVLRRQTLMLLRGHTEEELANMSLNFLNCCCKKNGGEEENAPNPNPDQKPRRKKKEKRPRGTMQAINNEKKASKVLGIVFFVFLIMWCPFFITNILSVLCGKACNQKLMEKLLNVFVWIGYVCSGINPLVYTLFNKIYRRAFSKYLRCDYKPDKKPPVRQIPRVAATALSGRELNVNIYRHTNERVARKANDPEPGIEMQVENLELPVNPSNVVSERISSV

[8] = biological target: T4, 5-hydroxytryptamine receptor 2C (Rattus norvegicus); experiment: (§3) Displacement of [125I]-N-(p-I-Bn)-THAZ from 5HT2C receptor in rat cerebral cortex membrane after 1 hr by scintillation counting analysis; format: cell membranes
[9] = biological target: T5, 5-hydroxytryptamine receptor 2C (Rattus norvegicus, UniProt P08909); experiment: as §3; format: cell membranes
T5 sequence (P08909 whole entry): T4 sequence (whole entry)

[10] = biological target: T4, 5-hydroxytryptamine receptor 2C (Rattus norvegicus); experiment: Displacement of [125I]-N-(p-I-Bn)-THAZ from 5HT2C receptor in rat cerebellum membrane after 1 hr by scintillation counting analysis; format: cell membranes
[11] = biological target: T4, 5-hydroxytryptamine receptor 2C (Rattus norvegicus); experiment: Displacement of [125I]-N-(p-I-Bn)-THAZ from 5HT2C receptor in rat hippocampal membrane after 1 hr by scintillation counting analysis; format: cell membranes; settings: Hippocampus
[12] = biological target: T3, 5-hydroxytryptamine receptor 2A; experiment: Agonist activity at human 5HT2A receptor expressed in HEK293 cells assessed as accumulation of IP1 incubated for 1 hr at 37 degC followed by 15 mins at RT by TR-FRET assay; format: functional, cell-based
[13] = biological target: T3, 5-hydroxytryptamine receptor 2A; experiment: Agonist activity at human 5HT2A receptor expressed in HEK293 cells assessed as accumulation of IP1 incubated for 1 hr at 37 degC followed by 15 mins at RT by TR-FRET assay relative to 5HT; format: functional, cell-based
Outline: (§4)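 Polyclonal HEK293 lines stably expressing human 5-HT2A (variant 1) or 5-HT2C (INI isoform), detached and suspended at 1 × 10⁷ cells/mL in HBSS with 20 mM HEPES, 1 mM CaCl₂, 1 mM MgCl₂, pH 7.4. Ligands in buffer with 40 mM LiCl. Incubated 1 h at 37 °C, then 15 min RT. IP1 read by HTRF 665/615 ratio. Triplicate, at least four times.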

[14] = biological target: T2, 5-hydroxytryptamine receptor 2C (Homo sapiens); experiment: Ratio of EC50 for human 5HT2C receptor by calcium fiux-based fluorescence assay to […] accumulation-based TR-FRET assay; format: functional
[15] = biological target: T1, 5-hydroxytryptamine receptor 2C; experiment: Agonist activity at human 5HT2C receptor expressed in HEK293 cells assessed as accumulation of IP1 incubated for 1 hr at 37 degC followed by 15 mins at RT by TR-FRET assay; format: functional, cell-based
[16] = biological target: T3, 5-hydroxytryptamine receptor 2A; experiment: Agonist activity at human 5HT2A receptor expressed in HEK293 cells assessed as induction of intracellular calcium release measured for 90 secs by fluorescence assay; format: functional, cell-based
[17] = biological target: T1, 5-hydroxytryptamine receptor 2C; experiment: Agonist activity at human 5HT2C receptor expressed in HEK293 cells assessed as induction of intracellular calcium release measured for 90 secs by fluorescence assay; format: functional, cell-based; settings: read-out: EC50
[18] = biological target: T2, 5-hydroxytryptamine receptor 2C (Homo sapiens); experiment: Agonist activity at human 5HT2C receptor expressed in HEK293 cells assessed as induction of intracellular calcium release by fluorescence assay relative to 5HT; format: functional, cell-based; outline: as §1
[19] = biological target: T3, 5-hydroxytryptamine receptor 2A; experiment: Agonist activity at human 5HT2A receptor expressed in HEK293 cells assessed as induction of intracellular calcium release by fluorescence assay relative to 5HT; format: functional, cell-based; outline: as §1
[20] = biological target: T2, 5-hydroxytryptamine receptor 2C (Homo sapiens); experiment: Agonist activity at human 5HT2C receptor expressed in HEK293 cells assessed as accumulation of IP1 incubated for 1 hr at 37 degC followed by 15 mins at RT by TR-FRET assay relative to 5HT; format: functional, cell-based; outline: as §4
[21] = biological target: T3, 5-hydroxytryptamine receptor 2A; experiment: Ratio of EC50 for human 5HT2A receptor by calcium fiux-based fluorescence assay to EC50 for 5HT2A by IP1 accumulation-based TR-FRET assay; format: functional
[22] = biological target: T3, 5-hydroxytryptamine receptor 2A; format: functional, cell-based, HEK293
[23] = biological target: T1, 5-hydroxytryptamine receptor 2C; experiment: Antagonist activity at human 5HT2C receptor expressed in HEK293 cells assessed as inhibition of 5HT-induced intracellular calcium release measured for 90 secs by fluorescence assay; format: functional, cell-based
[24] = biological target: T3, 5-hydroxytryptamine receptor 2A; experiment: Antagonist activity at human 5HT2A receptor expressed in HEK293 cells assessed as inhibition of 5HT-induced intracellular calcium release at 1 mM measured for 90 secs by fluorescence assay; format: functional, cell-based
Outline: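 Fluo-4/Ca²⁺ read-out in stable h5-HT2A or h5-HT2C HEK293 cells (HBSS/HEPES/probenecid buffer, pH 7.4). Antagonist was added after the dye-loading wash, then cells were challenged with an EC₇₅−EC₈₅ concentration of 5-HT. Emission at 525 nm was monitored up to 90 s after agonist addition. Duplicate, repeated in independent experiments.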

[25] = biological target: T3, 5-hydroxytryptamine receptor 2A; experiment: Agonist activity at human 5HT2A receptor expressed in HEK293 cells assessed as induction of intracellular calcium release at 1 mM measured for 90 secs by fluorescence assay; format: functional, cell-based; outline: as §2

T3 sequence (P28223 whole entry): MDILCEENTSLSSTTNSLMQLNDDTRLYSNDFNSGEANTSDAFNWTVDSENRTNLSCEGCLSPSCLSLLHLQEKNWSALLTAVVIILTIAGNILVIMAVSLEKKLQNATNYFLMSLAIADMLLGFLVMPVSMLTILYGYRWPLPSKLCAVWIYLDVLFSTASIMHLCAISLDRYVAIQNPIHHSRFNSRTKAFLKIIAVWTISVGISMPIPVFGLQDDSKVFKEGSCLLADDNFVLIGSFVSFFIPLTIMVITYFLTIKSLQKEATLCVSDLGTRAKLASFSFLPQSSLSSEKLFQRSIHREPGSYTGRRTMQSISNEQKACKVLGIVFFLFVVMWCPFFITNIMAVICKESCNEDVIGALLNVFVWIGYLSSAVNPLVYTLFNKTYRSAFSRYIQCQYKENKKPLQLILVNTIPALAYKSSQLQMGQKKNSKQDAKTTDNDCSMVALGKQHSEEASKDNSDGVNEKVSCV

CCCn1oc2c(c1=O)CCNCC2
Ki [1]: 100 µM | Activity [2]: Active | Ki ([3]; read-out: Ki): 100 µM | Activity [4]: Active

c1ccc(COc2noc3c2CNCC3)cc1
Activity [5]: Active | Activity [6]: Active

Cn1oc2c(c1=O)CCNCC2
Ki [1]: > 300 µM | Ki ([3]; read-out: Ki): > 300 µM | Ki ([3]; read-out: pKi (converted)): > 316 µM | Activity [5]: Active | Activity [6]: Active

O=c1c2c(on1Cc1ccc(I)cc1)CCNCC2
Activity [7]: inactive | Ki [1]: 0.31 µM | Activity [8]: Dose-dependent effect | Ki [9]: 0.0102 µM | Activity [10]: inactive | Activity [11]: inactive

COc1noc2c1CNCC2
Activity [2]: Active | Activity [4]: Active

c1ccc(COc2noc3c2CCNCC3)cc1
EC50 [12]: 1.3 µM | Ki [1]: 1.2 µM | Emax [13]: 77% | Ratio EC50 [14]: 2 | Ki ([3]; read-out: Ki): 3.3 µM | EC50 [15]: 0.23 µM | EC50 ([16]; read-out: EC50): 0.24 µM | EC50 [17]: 0.1 µM | Emax [18]: 84% | Emax [19]: 59% | Emax [20]: 105% | Ratio EC50 [21]: 2

CN1CC2c3ccccc3Oc3ccc(Cl)cc3C2C1 (racemic) [ASENAPINE]
Ki ([22]; read-out: Ki): 0.00091 µM | Ki [23]: 0.0025 µM

COc1noc2c1CCN(C)CC2
Activity [24]: inactive | Ki [1]: > 300 µM | Ki ([3]; read-out: Ki): > 300 µM | Ki ([3]; read-out: pKi (converted)): > 316 µM | EC50 ([16]; hek293, read-out: EC50): > 1000 µM | EC50 ([16]; read-out: pEC50 (converted)): > 1000 µM | Activity [25]: inactive | Activity [6]: Active

CCn1oc2c(c1=O)CCNCC2
Ki [1]: 300 µM | Activity [2]: Active | Ki ([3]; read-out: Ki): 300 µM | Activity [4]: Active

OC(c1ccccc1)C1CCN(CCc2ccccc2)CC1 (configuration not stated) [GLEMANSERIN]
Ki ([22]; read-out: pKi (converted)): 0.00245 µM | Ki [23]: 10 µM
